Source: ChEMBL document CHEMBL1142348, “beta-N-Biaryl ether sulfonamide hydroxamates as potent gelatinase inhibitors: part 1. Design, synthesis, and lead identification” (Bioorg Med Chem Lett, 2008)
≈ marks a conversion by molar mass, not a printed value.

What was measured:
[1] = Cmax in rat at 0.5 mg/kg, iv; format: ADME, organism-based; parameters: dose 0.5 mg/kg, route intravenous; settings: in vivo
Summary of the method: (§1)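 Rats, n=4 per group, single intravenous dose of 0.5 mg/kg. Plasma Cmax was taken at t = 5 min. Apparent elimination half-life, AUC, steady-state volume of distribution and clearance were derived from the plasma profile. Values are means of the 4 animals.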

[2] = Solubility in water at pH 7; format: physicochemical
[3] = Half life in rat at 0.5 mg/kg, iv; format: ADME, organism-based; parameters: dose 0.5 mg/kg, route intravenous; settings: in vivo; summary of the method: as §1
[4] = Volume of distribution in rat at steady state at 0.5 mg/kg, iv; format: ADME, organism-based; parameters: dose 0.5 mg/kg, route intravenous; settings: in vivo, read-out: Vdss; summary of the method: as §1
[5] = Solubility in water at pH 2; format: physicochemical
[6] = Clearance in rat at 0.5 mg/kg, iv; format: ADME, organism-based; parameters: dose 0.5 mg/kg, route intravenous; settings: in vivo; summary of the method: as §1
[7] = AUC in rat at 0.5 mg/kg, iv; format: ADME, organism-based; parameters: dose 0.5 mg/kg, route intravenous; settings: plasma; summary of the method: as §1
[8] = Stability in human liver microsomes
[9] = Stability in rat liver microsomes
[10] = molecular target: T1, Matrix metalloproteinase-9 (Homo sapiens, UniProt P14780); test: Inhibition of catalytic domain MMP9
T1 sequence (P14780 whole entry, the tested form may be a part): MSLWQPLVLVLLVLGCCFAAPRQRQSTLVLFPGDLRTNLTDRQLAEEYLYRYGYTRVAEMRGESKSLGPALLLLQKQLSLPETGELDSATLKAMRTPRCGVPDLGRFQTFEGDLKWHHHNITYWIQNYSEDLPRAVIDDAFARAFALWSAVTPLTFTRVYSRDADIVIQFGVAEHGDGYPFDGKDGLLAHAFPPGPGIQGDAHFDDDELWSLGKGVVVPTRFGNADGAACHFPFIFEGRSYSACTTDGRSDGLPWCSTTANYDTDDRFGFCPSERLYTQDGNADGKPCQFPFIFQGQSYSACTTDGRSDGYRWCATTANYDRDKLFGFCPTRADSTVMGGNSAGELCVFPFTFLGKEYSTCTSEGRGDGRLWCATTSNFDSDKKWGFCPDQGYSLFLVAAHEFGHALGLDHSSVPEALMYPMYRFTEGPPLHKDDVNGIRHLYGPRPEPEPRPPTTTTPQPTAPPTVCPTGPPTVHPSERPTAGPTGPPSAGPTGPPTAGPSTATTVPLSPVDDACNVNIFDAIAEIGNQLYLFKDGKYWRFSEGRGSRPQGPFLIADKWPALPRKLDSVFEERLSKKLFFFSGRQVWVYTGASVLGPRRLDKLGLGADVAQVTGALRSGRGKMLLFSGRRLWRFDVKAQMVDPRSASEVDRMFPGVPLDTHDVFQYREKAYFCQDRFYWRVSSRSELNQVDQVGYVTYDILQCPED
Summary of the method: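 Peptide-cleavage FRET assay using MMP-1 and -9 catalytic domains or full-length MMP-2, each titrated to give linear velocity. Enzyme was preincubated with inhibitor for 1 h at room temperature in 50 mM Hepes pH 7.4, 10 mM CaCl2, 0.05% Brij-35, final DMSO 0.04%. Eu/QSY7-labelled peptide substrate was then added for 15 min at room temperature, and liberated Eu fluorescence was read.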

[11] = molecular target: T2, Interstitial collagenase (Homo sapiens, UniProt P03956); test: Inhibition of catalytic domain MMP1
T2 sequence (P03956 whole entry): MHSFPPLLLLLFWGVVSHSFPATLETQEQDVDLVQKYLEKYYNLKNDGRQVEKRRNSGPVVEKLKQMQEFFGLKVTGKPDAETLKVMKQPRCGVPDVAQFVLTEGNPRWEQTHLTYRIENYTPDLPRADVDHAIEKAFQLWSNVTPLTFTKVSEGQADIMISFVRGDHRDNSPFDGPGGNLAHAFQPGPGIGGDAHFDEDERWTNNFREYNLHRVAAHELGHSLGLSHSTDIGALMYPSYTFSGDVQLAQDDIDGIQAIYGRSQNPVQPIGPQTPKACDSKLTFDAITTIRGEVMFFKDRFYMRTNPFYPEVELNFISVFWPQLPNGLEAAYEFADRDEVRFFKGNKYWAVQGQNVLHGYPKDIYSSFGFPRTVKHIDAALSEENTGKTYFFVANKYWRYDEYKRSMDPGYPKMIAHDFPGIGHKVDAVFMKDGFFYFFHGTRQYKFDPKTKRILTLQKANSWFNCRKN

[12] = molecular target: T3, 72 kDa type IV collagenase (Homo sapiens, UniProt P08253); test: Inhibition of full length MMP2
Target sequence in this assay (P08253 whole entry, the tested form may be a part): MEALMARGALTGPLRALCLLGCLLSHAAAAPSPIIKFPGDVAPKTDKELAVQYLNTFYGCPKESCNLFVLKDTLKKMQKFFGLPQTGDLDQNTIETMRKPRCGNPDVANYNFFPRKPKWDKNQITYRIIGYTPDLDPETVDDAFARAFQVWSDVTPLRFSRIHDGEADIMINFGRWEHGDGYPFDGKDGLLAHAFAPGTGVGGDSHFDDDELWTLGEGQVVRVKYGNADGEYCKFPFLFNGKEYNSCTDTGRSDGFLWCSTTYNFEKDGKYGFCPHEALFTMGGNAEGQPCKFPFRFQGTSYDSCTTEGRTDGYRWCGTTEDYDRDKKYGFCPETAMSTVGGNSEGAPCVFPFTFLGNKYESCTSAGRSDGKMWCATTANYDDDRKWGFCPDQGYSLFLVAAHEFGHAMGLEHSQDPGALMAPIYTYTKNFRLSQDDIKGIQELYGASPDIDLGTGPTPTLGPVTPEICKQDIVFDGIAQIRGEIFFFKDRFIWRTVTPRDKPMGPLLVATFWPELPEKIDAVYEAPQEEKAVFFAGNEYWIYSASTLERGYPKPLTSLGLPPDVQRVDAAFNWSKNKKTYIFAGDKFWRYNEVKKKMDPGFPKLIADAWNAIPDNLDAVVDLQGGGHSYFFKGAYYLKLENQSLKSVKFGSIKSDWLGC

[13] = Selectivity ratio, IC50 for full length MMP2 to IC50 for catalytic domain MMP9
Summary of the method: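 Full-length MMP-2 and MMP-9 catalytic domain, each titrated for linear velocity, in 50 mM Hepes pH 7.4, 10 mM CaCl2, 0.05% Brij-35. Preincubated 1 h at room temperature with compound dilutions (final DMSO 0.04%). Eu/QSY7-quenched peptide substrate added for 15 min at room temperature; cleavage read as Eu fluorescence. Triplicate 16-point curves, nonlinear regression; ratio is MMP-2 IC50/MMP-9 IC50.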

[14] = molecular target: T1, Matrix metalloproteinase-9; test: Inhibition of MMP9 catalytic domain at 10 uM
[15] = molecular target: T3, 72 kDa type IV collagenase; test: Inhibition of full length MMP2 at 10 uM
Target sequence in this assay (P08253 110-660 limits assumed): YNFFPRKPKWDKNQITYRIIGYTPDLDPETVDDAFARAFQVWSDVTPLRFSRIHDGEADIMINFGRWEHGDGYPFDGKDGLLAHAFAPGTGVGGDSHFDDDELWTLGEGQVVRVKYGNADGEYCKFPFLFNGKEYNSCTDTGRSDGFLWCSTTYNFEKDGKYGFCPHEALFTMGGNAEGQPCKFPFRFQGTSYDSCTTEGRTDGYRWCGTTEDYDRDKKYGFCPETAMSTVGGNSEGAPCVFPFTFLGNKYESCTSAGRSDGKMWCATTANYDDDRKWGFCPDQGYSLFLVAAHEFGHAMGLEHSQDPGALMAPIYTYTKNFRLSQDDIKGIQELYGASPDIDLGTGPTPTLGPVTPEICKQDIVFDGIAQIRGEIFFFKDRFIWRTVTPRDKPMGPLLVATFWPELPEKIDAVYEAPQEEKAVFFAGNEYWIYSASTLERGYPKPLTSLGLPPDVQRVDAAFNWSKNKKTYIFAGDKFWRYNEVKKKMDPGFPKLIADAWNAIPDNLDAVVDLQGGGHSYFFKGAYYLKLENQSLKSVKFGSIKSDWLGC

IC50 [10] | IC50 [12] | Ratio IC50 [13] | Structure (SMILES) | other results
 |  |  | Cc1ccc(Oc2ccc(N(C[C@H](O)C(=O)NO)S(C)(=O)=O)cc2)cc1 | Cmax [1]: 1300 nM; solubility [2]: 28 µg/mL (≈ 73.6 µM); half-life [3]: 25.8 min; Vd [4]: 1.4 L/kg; solubility [5]: < 5 µg/mL; clearance [6]: 47.5 mL/min/kg; AUC [7]: 180 ng·h/mL
5.5 nM | 20 nM |  | Cc1ccc(Oc2ccc(N(CC(C)(O)C(=O)NO)S(C)(=O)=O)cc2)cc1 (racemic) | Cmax [1]: 1500 nM; solubility [2]: 28 µg/mL (≈ 71 µM); half-life [3]: 43.2 min; Vd [4]: 1.5 L/kg; half-life [8]: 103 min; half-life [9]: 10 min; solubility [5]: < 5 µg/mL; IC50 [11]: > 10000 nM; clearance [6]: 41.5 mL/min/kg; AUC [7]: 220 ng·h/mL
1490 nM | 2920 nM | 1.9 | CS(=O)(=O)N(C[C@H](O)C(=O)NO)c1ccc(OCc2ccc(C(F)(F)F)cc2)cc1 | IC50 [11]: > 10000 nM
31 nM | 73 nM |  | Cc1ccc(Oc2ccc(N(CC(=O)NO)S(C)(=O)=O)cc2)cc1 | 
 |  | 1.2 | CS(=O)(=O)N(C[C@H](O)C(=O)NO)c1ccc(C#Cc2ccc(Cl)cc2)cc1 | 
44 nM | 47 nM | 1.1 | Cc1ccc(C#Cc2ccc(N(C[C@H](O)C(=O)NO)S(C)(=O)=O)cc2)cc1 | 
 |  |  | CS(=O)(=O)N(C[C@H](O)C(=O)NO)c1ccc(-c2ccccc2)cc1 | inhibition [14]: 79%; inhibition [15]: 87%
 |  | 6.4 | Cc1ccc(Oc2ccc(N(C[C@H](O)C(=O)NO)S(=O)(=O)Cc3ccncc3)cc2)cc1 | 
13 nM |  |  | CO[C@H](CN(c1ccc(Oc2ccc(C)cc2)cc1)S(C)(=O)=O)C(=O)NO | 
 |  |  | Cc1ccc(Oc2ccc(N(C[C@H](O)C(=O)O)S(C)(=O)=O)cc2)cc1 | inhibition [14]: < 10%; inhibition [15]: < 10%
3.8 nM | 36 nM |  | CO[C@@H](CN(c1ccc(Oc2ccc(C)cc2)cc1)S(C)(=O)=O)C(=O)NO | 
39 nM | 247 nM | 6.3 | CS(=O)(=O)N(C[C@H](O)C(=O)NO)c1ccc(Oc2ccccc2)cc1 | 
 |  | 4.1 | CCCS(=O)(=O)N(C[C@H](O)C(=O)NO)c1ccc(Oc2ccc(C)cc2)cc1 | 
984 nM | 893 nM | 0.9 | CS(=O)(=O)N(C[C@H](O)C(=O)NO)c1ccc(OCc2ccc(Cl)cc2)cc1 | IC50 [11]: > 10000 nM
54 nM | 297 nM | 5.5 | Cc1ccc(Sc2ccc(N(C[C@H](O)C(=O)NO)S(C)(=O)=O)cc2)cc1 | 
104 nM | 283 nM | 2.7 | CS(=O)(=O)N(C[C@H](O)C(=O)NO)c1ccc(Sc2ccc(F)cc2)cc1 | 
 |  | 9.9 | CS(=O)(=O)N(C[C@H](O)C(=O)NO)c1ccc(Oc2ccc(C(F)(F)F)cc2)cc1 | 
12 nM | 67 nM |  | Cc1ccc(Oc2ccc(N(C[C@@H](O)C(=O)NO)S(C)(=O)=O)cc2)cc1 | 
242 nM | 286 nM |  | CC(C)C(=O)N(C[C@H](O)C(=O)NO)c1ccc(Oc2ccc(Cl)cc2)cc1 | 
 |  | 6.3 | Cc1ccc(Oc2ccc(N(C[C@H](O)C(=O)NO)S(=O)(=O)Cc3ccccc3)cc2)cc1 | 
933 nM | 1260 nM |  | CC(=O)N(C[C@H](O)C(=O)NO)c1ccc(Oc2ccc(Cl)cc2)cc1 | 
4820 nM | 2320 nM | 0.5 | CS(=O)(=O)N(C[C@H](O)C(=O)NO)c1ccc(OCc2ccc(F)cc2)cc1 | IC50 [11]: > 10000 nM
 |  | 7.4 | CS(=O)(=O)N(C[C@H](O)C(=O)NO)c1ccc(Oc2ccc(Cl)cc2)cc1 | 
28 nM | 142 nM | 5.1 | CCS(=O)(=O)N(C[C@H](O)C(=O)NO)c1ccc(Oc2ccc(C)cc2)cc1 | 
> 10000 nM | > 10000 nM |  | CS(=O)(=O)N(C[C@H](O)C(=O)NO)c1ccc(S(=O)(=O)c2ccccc2)cc1 | 
6.6 nM | 61 nM |  | Cc1ccc(Oc2ccc(N(CCC(=O)NO)S(C)(=O)=O)cc2)cc1 | IC50 [11]: > 10000 nM
 |  | 5.8 | Cc1ccc(Oc2ccc(N(C[C@H](O)C(=O)NO)S(=O)(=O)Cc3cccnc3)cc2)cc1 | 
 | 32 nM | 0.4 | COc1ccc(C#Cc2ccc(N(C[C@H](O)C(=O)NO)S(C)(=O)=O)cc2)cc1 | IC50 [11]: > 10000 nM
383 nM | 147 nM |  | CS(=O)(=O)N(CC(=O)NO)c1ccc(Oc2ccccc2)cc1 | IC50 [11]: > 10000 nM
